≈ marks a conversion by molar mass, not a printed value. Calls of active or inactive are those of the source. No cut-off for these calls is given here.
What was measured:
Format in all cases: functional
Staphylococcus aureus [1] = experiment: Antibacterial activity against Staphylococcus aureus NCIB 8588 after 24 hrs by agar well diffusion method; for IZ: test concentration or dose not given here
Method in brief: (§1)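 Agar well diffusion. Clinical isolates were first checked for viability, then grown in nutrient broth for 8 h at 37 °C. About 0.2 ml of broth culture was mixed into 18 ml molten diagnostic sensitivity test agar cooled to 45 °C and poured into plates. Compounds in DMSO went into bored wells, with streptomycin as reference. Plates stood 1 h for diffusion, then were incubated upright at 37 °C for 24 h. Clear inhibition zones were read in mm.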

Escherichia coli [2] = experiment: Antibacterial activity against Escherichia coli NCIB 86 after 24 hrs by agar well diffusion method; method in brief: as §1; for IZ: test concentration or dose not given here
Pseudomonas fluorescens = experiment: Antibacterial activity against Pseudomonas fluorescens NCIB 3756 after 24 hrs by agar well diffusion method; method in brief: as §1; for IZ: test concentration or dose not given here
Klebsiella pneumoniae [3] = experiment: Antibacterial activity against Klebsiella pneumoniae NCIB 418 after 24 hrs by agar well diffusion method; method in brief: as §1; for IZ: test concentration or dose not given here
Bacillus subtilis [4] = experiment: Antibacterial activity against Bacillus subtilis NCIB 3610 after 24 hrs by agar well diffusion method; method in brief: as §1; for IZ: test concentration or dose not given here
Bacillus cereus [5] = experiment: Antibacterial activity against Bacillus cereus NCIB 6349 after 24 hrs by agar well diffusion method; method in brief: as §1; for IZ: test concentration or dose not given here
Shigella dysenteriae [6] = experiment: Antibacterial activity against Shigella dysenteriae after 24 hrs by agar well diffusion method
Pseudomonas aeruginosa = experiment: Antibacterial activity against Pseudomonas aeruginosa NCIB 950 after 24 hrs by agar well diffusion method; method in brief: as §1; for IZ: test concentration or dose not given here
Candida albicans = experiment: Antifungal activity against Candida albicans after 3 days by agar well diffusion method
Bacillus anthracis [7] = experiment: Antibacterial activity against Bacillus anthracis after 72 hrs
[8] = tested on: Geobacillus stearothermophilus; experiment: Antibacterial activity against Bacillus stearothermophilus NCIB 8222 after 72 hrs; conditions: NCIB 8222, 72 h
Method in brief: (§2)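 MIC by the Russell and Furr method, run on selected Gram-positive and Gram-negative strains. Once the agar had set and its surface had dried, nutrient agar plates were streaked with overnight broth cultures. They were incubated at 37 °C for up to 72 h and scored for presence or absence of growth.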

Bacillus subtilis [9] = experiment: Antibacterial activity against Bacillus subtilis NCIB 3610 after 72 hrs; conditions: NCIB 3610, 72 h; method in brief: as §2
Bacillus cereus [10] = experiment: Antibacterial activity against Bacillus cereus NCIB 6349 after 72 hrs; conditions: NCIB 6349, 72 h; method in brief: as §2
Staphylococcus aureus [11] = experiment: Antibacterial activity against Staphylococcus aureus NCIB 8588 after 72 hrs; method in brief: as §2
Escherichia coli [12] = experiment: Antibacterial activity against Escherichia coli NCIB 86 after 72 hrs; conditions: NCIB 86, 72 h; method in brief: as §2
Klebsiella pneumoniae [13] = experiment: Antibacterial activity against Klebsiella pneumoniae NCIB 418 after 72 hrs; conditions: NCIB 418, 72 h; method in brief: as §2
Shigella dysenteriae [14] = experiment: Antibacterial activity against Shigella dysenteriae after 72 hrs
Method in brief: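 MIC by agar dilution: compound-containing nutrient agar was set and surface-dried, then streaked with overnight broth culture of the clinical isolate. Incubated at 37 °C for up to 72 h and scored for presence or absence of growth. Streptomycin was the reference.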

Bacillus anthracis [15] = experiment: Antibacterial activity against Bacillus anthracis after 24 hrs by agar well diffusion method
[16] = tested on: Geobacillus stearothermophilus; experiment: Antibacterial activity against Bacillus stearothermophilus NCIB 8222 after 24 hrs by agar well diffusion method; method in brief: as §1; for IZ: test concentration or dose not given here

Compound	inhibition zone (IZ) (Staphylococcus aureus [1])	inhibition zone (IZ) (Escherichia coli [2])	inhibition zone (IZ) (Pseudomonas fluorescens)	inhibition zone (IZ) (Klebsiella pneumoniae [3])	inhibition zone (IZ) (Bacillus subtilis [4])	inhibition zone (IZ) (Bacillus cereus [5])	inhibition zone (IZ) (Shigella dysenteriae [6])	inhibition zone (IZ) (Pseudomonas aeruginosa)	inhibition zone (IZ) (Candida albicans)	MIC (Bacillus anthracis [7])	MIC [8]	MIC (Bacillus subtilis [9])	MIC (Bacillus cereus [10])	MIC (Staphylococcus aureus [11]; NCIB 8588, 72 h)	MIC (Escherichia coli [12])	MIC (Klebsiella pneumoniae [13])	MIC (Shigella dysenteriae [14])	inhibition zone (IZ) (Bacillus anthracis [15])	inhibition zone (IZ) [16]	MIC (Staphylococcus aureus [11])
CC1CCCC/C1=N\Nc1nc2ccccc2[nH]c1=O (stereo unspecified)	19 mm	12 mm	13 mm	15 mm	12 mm	13 mm	0 mm	0 mm	14 mm	15.6 µg/mL (≈ 57.7 µM)	7.8 µg/mL (≈ 28.9 µM)	62.5 µg/mL (≈ 231 µM)	15.6 µg/mL (≈ 57.7 µM)	7.8 µg/mL (≈ 28.9 µM)	31.3 µg/mL (≈ 116 µM)	7.8 µg/mL (≈ 28.9 µM)	inactive	16 mm	25 mm	
Cc1ccc2c(c1)/C(=N/Nc1nc3ccccc3[nH]c1=O)C(=O)N2	19 mm	14 mm	0 mm	17 mm	15 mm	10 mm	14 mm	0 mm	30 mm	inactive	62.5 µg/mL (≈ 196 µM)	31.3 µg/mL (≈ 98 µM)	62.5 µg/mL (≈ 196 µM)	15.6 µg/mL (≈ 48.9 µM)	31.3 µg/mL (≈ 98 µM)	15.6 µg/mL (≈ 48.9 µM)	31.3 µg/mL (≈ 98 µM)	0 mm	13 mm	
C/C(=N\Nc1nc2ccccc2[nH]c1=O)c1cc2cc(C)ccc2oc1=O	19 mm	15 mm	0 mm	19 mm	16 mm	25 mm	12 mm	10 mm	10 mm	62.5 µg/mL (≈ 173 µM)	31.3 µg/mL (≈ 86.9 µM)	31.3 µg/mL (≈ 86.9 µM)	7.8 µg/mL (≈ 21.6 µM)	15.6 µg/mL (≈ 43.3 µM)	62.5 µg/mL (≈ 173 µM)	31.3 µg/mL (≈ 86.9 µM)	62.5 µg/mL (≈ 173 µM)	14 mm	15 mm	
O=c1[nH]c2ccccc2nc1NN=C1CCCCC1	19 mm	11 mm	12 mm	17 mm	16 mm	25 mm	10 mm	0 mm	21 mm	inactive	31.3 µg/mL (≈ 122 µM)	31.3 µg/mL (≈ 122 µM)	15.6 µg/mL (≈ 60.9 µM)	15.6 µg/mL (≈ 60.9 µM)	62.5 µg/mL (≈ 244 µM)	15.6 µg/mL (≈ 60.9 µM)	125 µg/mL (≈ 488 µM)	0 mm	15 mm	
O=c1[nH]c2ccccc2nc1N/N=C1\CCCCC1Br (stereo unspecified)	13 mm	13 mm	0 mm	12 mm	20 mm	28 mm	15 mm	0 mm	19 mm	15.6 µg/mL (≈ 46.5 µM)	31.3 µg/mL (≈ 93.4 µM)	7.8 µg/mL (≈ 23.3 µM)	7.8 µg/mL (≈ 23.3 µM)	31.3 µg/mL (≈ 93.4 µM)	31.3 µg/mL (≈ 93.4 µM)	31.3 µg/mL (≈ 93.4 µM)	15.6 µg/mL (≈ 46.5 µM)	19 mm	13 mm	
CC12CCC(C/C1=N\Nc1nc3ccccc3[nH]c1=O)C2(C)C (stereo unspecified)	11 mm	18 mm	0 mm	16 mm	16 mm	10 mm	0 mm	13 mm	21 mm	125 µg/mL (≈ 403 µM)	31.3 µg/mL (≈ 101 µM)	15.6 µg/mL (≈ 50.3 µM)	62.5 µg/mL (≈ 201 µM)	62.5 µg/mL (≈ 201 µM)	15.6 µg/mL (≈ 50.3 µM)	31.3 µg/mL (≈ 101 µM)	inactive	5 mm	14 mm	
O=c1[nH]c2ccccc2nc1N/N=C1\CCCCC1Cl (stereo unspecified)	12 mm	12 mm	9 mm	13 mm	16 mm	12 mm	0 mm	0 mm	15 mm	31.3 µg/mL (≈ 108 µM)	31.3 µg/mL (≈ 108 µM)	15.6 µg/mL (≈ 53.7 µM)	31.3 µg/mL (≈ 108 µM)	62.5 µg/mL (≈ 215 µM)	62.5 µg/mL (≈ 215 µM)	31.3 µg/mL (≈ 108 µM)	inactive	14 mm	14 mm	
CC(C)=NNc1nc2ccccc2[nH]c1=O	12 mm	30 mm	0 mm	12 mm	30 mm	24 mm	13 mm	0 mm	31 mm	62.5 µg/mL (≈ 289 µM)	7.8 µg/mL (≈ 36.1 µM)	7.8 µg/mL (≈ 36.1 µM)	15.6 µg/mL (≈ 72.1 µM)	62.5 µg/mL (≈ 289 µM)	7.8 µg/mL (≈ 36.1 µM)	15.6 µg/mL (≈ 72.1 µM)	31.3 µg/mL (≈ 145 µM)	14 mm	30 mm	
O=c1[nH]c2ccccc2nc1NN=C1CCCC1	0 mm	17 mm	10 mm	14 mm	12 mm	20 mm	12 mm	0 mm	29 mm	125 µg/mL (≈ 516 µM)	62.5 µg/mL (≈ 258 µM)	31.3 µg/mL (≈ 129 µM)	15.6 µg/mL (≈ 64.4 µM)		31.3 µg/mL (≈ 129 µM)	15.6 µg/mL (≈ 64.4 µM)	62.5 µg/mL (≈ 258 µM)	10 mm	14 mm	inactive
NYSTATIN	inactive	inactive	inactive	inactive	inactive	inactive	inactive	inactive										inactive	inactive	

From ChEMBL document CHEMBL1157693, “Microwave assisted synthesis and antimicrobial activity of 2-quinoxalinone-3-hydrazone derivatives” (2010)
